Source: ChEMBL document CHEMBL1140866, “New pyrazoline bearing 4(3H)-quinazolinone inhibitors of monoamine oxidase: synthesis, biological evaluation, and structural determinants of MAO-A and MAO-B selectivity” (Bioorg Med Chem, 2009)

system: Mus musculus; experiment: Anxiolytic activity in albino mouse assessed as time spent on closed arm at 100 mg/kg, ip by plus-maze test; type: functional; parameters: unit not given here; conditions: route intraperitoneal
Method in brief: (§1)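 Mice given compounds i.p. at 100 mg/kg in DMSO/water (1:4), about 0.1 mL, 1 h before testing; controls got 0.1 mL vehicle; n = 7–8. Housed eight per cage, 20 ± 2 °C, 12 h light/dark. Each animal did the plus-maze first, then forced swim.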

First: Cn1c(N/N=C(/C=C/c2cccc(Cl)c2)c2ccccc2)nc2ccccc2c1=O
Second: Cc1ccc(/C=C/C(=N/Nc2nc3ccccc3c(=O)n2C)c2ccccc2)cc1
The Activity of the first is higher: 246.87 for the first, 216.12 for the second.

Compared with Cn1c(N/N=C(/C=C/c2ccco2)c2ccc(Cl)cc2)nc2ccccc2c1=O, COc1ccc(C(/C=C/c2ccco2)=N\Nc2nc3ccccc3c(=O)n2C)cc1 is higher in Activity: 219.5 for the first, 237.25 for the second.

Going from Cc1ccc(C2=NN(c3nc4ccccc4c(=O)n3C)C(c3cccs3)C2)cc1 (centres undefined) to CCOc1ccc(/C=C/C(=N/Nc2nc3ccccc3c(=O)n2C)c2ccccc2)cc1, the Activity rises from 188.14 to 218.88.

system: Mus musculus; experiment: Anxiolytic activity in albino mouse assessed as total number of entries into arms at 100 mg/kg, ip by plus-maze test; type: functional; conditions: route intraperitoneal; method in brief: as §1

First: Cn1c(N/N=C(/C=C/c2cccc(Cl)c2)c2ccccc2)nc2ccccc2c1=O
Second: Cc1ccc(/C=C/C(=N/Nc2nc3ccccc3c(=O)n2C)c2ccccc2)cc1
The arm entries of the first is lower: 3.15 entries for the first, 6.37 entries for the second.

Compared with Cn1c(N/N=C(/C=C/c2ccco2)c2ccc(Cl)cc2)nc2ccccc2c1=O, COc1ccc(C(/C=C/c2ccco2)=N\Nc2nc3ccccc3c(=O)n2C)cc1 is lower in arm entries: 6.75 entries for the first, 4.63 entries for the second.

Compared with Cc1ccc(C2=NN(c3nc4ccccc4c(=O)n3C)C(c3cccs3)C2)cc1 (centres undefined), CCOc1ccc(/C=C/C(=N/Nc2nc3ccccc3c(=O)n2C)c2ccccc2)cc1 is higher in arm entries: 5.14 entries for the first, 5.75 entries for the second.

system: Mus musculus; experiment: Antidepressant activity in albino mouse assessed as immobility time at 100 mg/kg, ip by forced swim test; type: functional; conditions: route intraperitoneal; method in brief: as §1

Going from Cn1c(N/N=C(/C=C/c2cccc(Cl)c2)c2ccccc2)nc2ccccc2c1=O to Cc1ccc(/C=C/C(=N/Nc2nc3ccccc3c(=O)n2C)c2ccccc2)cc1, the Activity rises from 54.57% to 79.25%.

Compared with Cn1c(N/N=C(/C=C/c2ccco2)c2ccc(Cl)cc2)nc2ccccc2c1=O, COc1ccc(C(/C=C/c2ccco2)=N\Nc2nc3ccccc3c(=O)n2C)cc1 is higher in Activity: 67.88% for the first, 80.38% for the second.

Compared with Cc1ccc(C2=NN(c3nc4ccccc4c(=O)n3C)C(c3cccs3)C2)cc1 (centres undefined), CCOc1ccc(/C=C/C(=N/Nc2nc3ccccc3c(=O)n2C)c2ccccc2)cc1 is higher in Activity: 74.14% for the first, 90.23% for the second.

target: T1, Amine oxidase [flavin-containing] A (Rattus norvegicus, UniProt P21396); experiment: Inhibition of MAO-A in rat liver homogenate after 60 mins by Lineweaver-Burke plot; type: tissue-based; conditions: not given
T1 sequence (P21396 whole entry): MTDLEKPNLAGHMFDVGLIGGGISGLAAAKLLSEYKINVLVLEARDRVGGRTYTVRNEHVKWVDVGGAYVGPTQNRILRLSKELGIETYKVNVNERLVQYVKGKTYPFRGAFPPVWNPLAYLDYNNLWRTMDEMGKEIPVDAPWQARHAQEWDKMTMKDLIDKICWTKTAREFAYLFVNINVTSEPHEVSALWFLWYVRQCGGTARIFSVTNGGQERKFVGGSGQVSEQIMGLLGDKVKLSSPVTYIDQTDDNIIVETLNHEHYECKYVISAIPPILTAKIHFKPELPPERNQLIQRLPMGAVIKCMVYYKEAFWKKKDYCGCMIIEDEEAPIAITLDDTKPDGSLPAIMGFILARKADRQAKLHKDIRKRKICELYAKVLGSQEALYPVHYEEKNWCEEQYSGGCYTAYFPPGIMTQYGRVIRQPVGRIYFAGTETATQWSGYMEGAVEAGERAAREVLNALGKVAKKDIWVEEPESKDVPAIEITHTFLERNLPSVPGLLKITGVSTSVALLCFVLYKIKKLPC

Going from Cn1c(N/N=C(/C=C/c2cccc(Cl)c2)c2ccccc2)nc2ccccc2c1=O to Cc1ccc(/C=C/C(=N/Nc2nc3ccccc3c(=O)n2C)c2ccccc2)cc1, the Ki rises from 5.1 µM to 30.2 µM (5.9-fold).

Cn1c(N/N=C(/C=C/c2ccco2)c2ccc(Cl)cc2)nc2ccccc2c1=O and COc1ccc(C(/C=C/c2ccco2)=N\Nc2nc3ccccc3c(=O)n2C)cc1 are within 1.5-fold of each other in Ki: 80.1 µM for the first, 70.3 µM for the second.

Compared with Cc1ccc(C2=NN(c3nc4ccccc4c(=O)n3C)C(c3cccs3)C2)cc1 (centres undefined), CCOc1ccc(/C=C/C(=N/Nc2nc3ccccc3c(=O)n2C)c2ccccc2)cc1 is 1.6-fold lower in Ki: 130 µM for the first, 80.1 µM for the second. The second binds more tightly here.

same assay, conditions: rat, 1 h; TDE = time-dependent effect

Cn1c(N/N=C(/C=C/c2cccc(Cl)c2)c2ccccc2)nc2ccccc2c1=O was tested, and the Activity was “tde”.
With Cn1c(N/N=C(/C=C/c2ccco2)c2ccc(Cl)cc2)nc2ccccc2c1=O the Activity was “tde”.
With COc1ccc(C(/C=C/c2ccco2)=N\Nc2nc3ccccc3c(=O)n2C)cc1 the Activity was “tde”.
Cc1ccc(/C=C/C(=N/Nc2nc3ccccc3c(=O)n2C)c2ccccc2)cc1 was tested, and the Activity was “tde”.
Cc1ccc(C2=NN(c3nc4ccccc4c(=O)n3C)C(c3cccs3)C2)cc1 (centres undefined) was tested, and the Activity was “tde”.
With CCOc1ccc(/C=C/C(=N/Nc2nc3ccccc3c(=O)n2C)c2ccccc2)cc1 the Activity was “tde”.

target: T2, Amine oxidase [flavin-containing] B (Rattus norvegicus, UniProt P19643); experiment: Inhibition of MAO-B in rat liver homogenate after 60 mins by residual activity plot; type: tissue-based; conditions: not given
T2 sequence (P19643 whole entry): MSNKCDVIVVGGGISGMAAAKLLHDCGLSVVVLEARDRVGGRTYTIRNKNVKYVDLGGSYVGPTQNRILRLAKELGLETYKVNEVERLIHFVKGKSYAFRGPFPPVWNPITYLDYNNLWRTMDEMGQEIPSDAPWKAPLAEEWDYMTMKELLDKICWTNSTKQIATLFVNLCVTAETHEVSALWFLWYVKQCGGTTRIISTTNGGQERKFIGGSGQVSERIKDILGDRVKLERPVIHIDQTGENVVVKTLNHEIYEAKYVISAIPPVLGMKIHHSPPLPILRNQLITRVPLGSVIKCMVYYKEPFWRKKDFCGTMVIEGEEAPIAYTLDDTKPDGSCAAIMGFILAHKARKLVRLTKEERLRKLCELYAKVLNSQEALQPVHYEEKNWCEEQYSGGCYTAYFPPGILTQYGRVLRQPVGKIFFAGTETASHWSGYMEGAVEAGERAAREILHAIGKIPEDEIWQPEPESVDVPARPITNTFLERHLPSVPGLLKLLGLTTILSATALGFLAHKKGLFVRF

First: Cn1c(N/N=C(/C=C/c2cccc(Cl)c2)c2ccccc2)nc2ccccc2c1=O
Second: Cc1ccc(/C=C/C(=N/Nc2nc3ccccc3c(=O)n2C)c2ccccc2)cc1
The IC50 of the first is 410-fold lower: 1.15 µM for the first, 470 µM for the second. The first is the more potent here.

Cn1c(N/N=C(/C=C/c2ccco2)c2ccc(Cl)cc2)nc2ccccc2c1=O and COc1ccc(C(/C=C/c2ccco2)=N\Nc2nc3ccccc3c(=O)n2C)cc1 are within 1.5-fold of each other in IC50: 400 µM for the first, 419 µM for the second.

Going from Cc1ccc(C2=NN(c3nc4ccccc4c(=O)n3C)C(c3cccs3)C2)cc1 (centres undefined) to CCOc1ccc(/C=C/C(=N/Nc2nc3ccccc3c(=O)n2C)c2ccccc2)cc1, the IC50 rises from 70.8 µM to 429 µM (6.1-fold). The first is the more potent here.

target: T1, Amine oxidase [flavin-containing] A; experiment: Inhibition of MAO-A in rat liver homogenate after 60 mins by residual activity plot; type: tissue-based; conditions: not given

First: Cn1c(N/N=C(/C=C/c2cccc(Cl)c2)c2ccccc2)nc2ccccc2c1=O
Second: Cc1ccc(/C=C/C(=N/Nc2nc3ccccc3c(=O)n2C)c2ccccc2)cc1
The IC50 of the first is 15-fold higher: 468 µM for the first, 30.5 µM for the second. The second is the more potent here.

Cn1c(N/N=C(/C=C/c2ccco2)c2ccc(Cl)cc2)nc2ccccc2c1=O and COc1ccc(C(/C=C/c2ccco2)=N\Nc2nc3ccccc3c(=O)n2C)cc1 are within 1.5-fold of each other in IC50: 31.6 µM for the first, 34.2 µM for the second.

Going from Cc1ccc(C2=NN(c3nc4ccccc4c(=O)n3C)C(c3cccs3)C2)cc1 (centres undefined) to CCOc1ccc(/C=C/C(=N/Nc2nc3ccccc3c(=O)n2C)c2ccccc2)cc1, the IC50 falls from 415 µM to 29 µM (14-fold). The second is the more potent here.

target: T2, Amine oxidase [flavin-containing] B; experiment: Inhibition of MAO-B in rat liver homogenate after 60 mins by Lineweaver-Burke plot; type: tissue-based; conditions: not given

Going from Cn1c(N/N=C(/C=C/c2cccc(Cl)c2)c2ccccc2)nc2ccccc2c1=O to Cc1ccc(/C=C/C(=N/Nc2nc3ccccc3c(=O)n2C)c2ccccc2)cc1, the Ki rises from 0.16 µM to 64.6 µM (400-fold). The first binds more tightly here.

Cn1c(N/N=C(/C=C/c2ccco2)c2ccc(Cl)cc2)nc2ccccc2c1=O and COc1ccc(C(/C=C/c2ccco2)=N\Nc2nc3ccccc3c(=O)n2C)cc1 are within 1.5-fold of each other in Ki: 125 µM for the first, 90.5 µM for the second.

Compared with Cc1ccc(C2=NN(c3nc4ccccc4c(=O)n3C)C(c3cccs3)C2)cc1 (centres undefined), CCOc1ccc(/C=C/C(=N/Nc2nc3ccccc3c(=O)n2C)c2ccccc2)cc1 is 3-fold lower in Ki: 90.7 µM for the first, 30.6 µM for the second. The second binds more tightly here.

same assay, conditions: rat, 1 h; TDE = time-dependent effect

In the case of Cn1c(N/N=C(/C=C/c2cccc(Cl)c2)c2ccccc2)nc2ccccc2c1=O, the Activity is reported as “tde”.
In the case of Cn1c(N/N=C(/C=C/c2ccco2)c2ccc(Cl)cc2)nc2ccccc2c1=O, the Activity is reported as “tde”.
COc1ccc(C(/C=C/c2ccco2)=N\Nc2nc3ccccc3c(=O)n2C)cc1 was tested, and the Activity was “tde”.
In the case of Cc1ccc(/C=C/C(=N/Nc2nc3ccccc3c(=O)n2C)c2ccccc2)cc1, the Activity is reported as “tde”.
For Cc1ccc(C2=NN(c3nc4ccccc4c(=O)n3C)C(c3cccs3)C2)cc1 (centres undefined), the Activity was “tde”.
For CCOc1ccc(/C=C/C(=N/Nc2nc3ccccc3c(=O)n2C)c2ccccc2)cc1, the Activity was “tde”.
